# Assay results collected from several papers.
# Each line is one published result; the experiments were not run side by side.
# Target: Testis-specific serine/threonine-protein kinase 1 (TSSK1B, Homo sapiens, UniProt Q9BXA7)
# Sequence (Q9BXA7 1-367, as in one of the studies): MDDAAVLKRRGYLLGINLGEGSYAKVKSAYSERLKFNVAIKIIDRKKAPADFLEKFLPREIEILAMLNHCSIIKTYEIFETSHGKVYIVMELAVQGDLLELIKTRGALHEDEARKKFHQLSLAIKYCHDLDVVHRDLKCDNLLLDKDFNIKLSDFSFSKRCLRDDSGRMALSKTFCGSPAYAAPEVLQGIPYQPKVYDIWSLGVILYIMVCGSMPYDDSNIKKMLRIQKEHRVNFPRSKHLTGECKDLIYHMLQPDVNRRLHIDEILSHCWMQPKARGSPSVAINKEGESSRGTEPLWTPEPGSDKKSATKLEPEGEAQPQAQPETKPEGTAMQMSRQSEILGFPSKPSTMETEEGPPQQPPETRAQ
Structure (SMILES),observed,method,concentration,remaining binding [%]
O=C(NCC1CCOCC1)c1n[nH]cc1NC(=O)c1c(F)cccc1F,binding,competition with immobilised ligand,1 µM,97
F[C@@H]1CCN(c2nccc(-c3cnn4ncccc34)n2)C1,binding,,1 µM,100
CC(C)(C)c1ccc(-c2nc(CBr)nn2-c2cccc(O)c2)cc1,cell-free assay,competition with immobilised ligand,10 µM,81
COc1ccc2c(c1)O[C@H](c1ccc(OC)c(OC)c1)C[C@@H]2NC(=O)C1(c2ccc3c(c2)OC(F)(F)O3)CC1,cell-free assay,competition with immobilised ligand,1 µM,100
COc1ncc2cc3ccccc3nc2c1C#N,cell-free assay,competition with immobilised ligand,5 µM,97
O=C(O)[C@@H]1[C@@H](Cn2nnc3ccccc3c2=O)CC[C@H]1C(=O)c1ccc(OCCC2CCOCC2)cc1,cell-free assay,competition with immobilised ligand,1 µM,100
O=C(c1ccc(Nc2ncc(Cl)c(-c3ccc(Cl)s3)n2)cc1)N1CCC(N2CCCC2)CC1,binding,competition with immobilised ligand,1 µM,49
Cn1cc(Cl)c2c(Oc3c(F)cc(Nc4cc(Cl)nc(N)n4)cc3F)ccnc21,cell-free assay,competition with immobilised ligand,0.1 µM,100
CCN1CCN(Cc2ccc(C(=O)Nc3ccc(C)c(Oc4ccc5c(c4)CC(=O)N5)c3)cc2C(F)(F)F)CC1,binding,competition with immobilised ligand,1 µM,93
N[C@@H]1CCN(c2nccc(-c3cnn4ncccc34)n2)C1,binding,,1 µM,97
COc1cnc(Nc2cccc(S(N)(=O)=O)c2)nc1N1CCN(c2ccccc2)CC1,binding,competition with immobilised ligand,1 µM,100
O=C(NCCCN1CCOCC1)c1ccc(Nc2ncc(Cl)c(-c3ccc(Cl)s3)n2)cc1,binding,competition with immobilised ligand,1 µM,62
NS(=O)(=O)c1cc(NC(=O)C2(c3ccccc3Cl)CC2)ccc1Oc1cccc(Cl)c1,cell-free assay,competition with immobilised ligand,1 µM,100
CN(C)c1ncc(F)c(-c2cnn3ncccc23)n1,binding,,1 µM,100
O=C(c1ccc(Nc2nccc(-c3cc4ccccc4s3)n2)cc1)N1CCC(N2CCCC2)CC1,binding,competition with immobilised ligand,1 µM,100
CN(c1nccc(-c2cnn3ncccc23)n1)C1CC1,binding,,1 µM,100
C[C@@H]1CN(c2ccc3ncc(-c4ccc5[nH]nc(C6CC6)c5c4)n3n2)C[C@H](C)O1,binding,competition with immobilised ligand,50 nM,78
C[C@@H]1CCN(c2nccc(-c3cnn4ncccc34)n2)C1,binding,,1 µM,100
CC(C)CC(=O)N1CCc2nc(-c3ccc(Br)cc3)nc(N(C)Cc3ccccc3)c2C1,cell-free assay,competition with immobilised ligand,0.1 µM,99
COc1cnc(Nc2cccc(S(N)(=O)=O)c2)nc1N1CCN(c2ccccc2)C(=O)C1,binding,competition with immobilised ligand,1 µM,92
COc1ccnn2ncc(-c3ccnc(N(C)C)n3)c12,binding,,1 µM,100
c1cncc(-c2cccc(Nc3nccc(NC4CCCCC4)n3)c2)c1,binding,competition with immobilised ligand,10 µM,60
O=C(N1CCS(=O)(=O)CC1)N1C[C@H](c2ccc(OC(F)(F)F)cc2)C[C@H](c2nc(C3CC3)no2)C1,cell-free assay,competition with immobilised ligand,1 µM,95
C[C@@H](c1ccc(-n2cnc3c(N)ncnc32)cc1)N1CCc2nn(C)c(Cc3ccccc3)c2C1=O,binding,competition with immobilised ligand,0.1 µM,100
CN(CCCC(F)(F)F)c1nccc(-c2cnn3ncccc23)n1,binding,,1 µM,92
Cc1noc([C@H]2C[C@@H](c3ccc(C(F)(F)F)cc3)CN(C(=O)N3CCS(=O)(=O)C3)C2)n1,cell-free assay,competition with immobilised ligand,1 µM,100
